Test results reported in ChEMBL document CHEMBL1121740, “2-l-Rhamnopyranosyl[1,2,4]triazolo[1,5-a]pyridine. 4' and 3' Oxidation products. Synthesis and structure-activity relationships” (J Med Chem, 1981).
≈ marks a conversion by molar mass, not a printed value.

Experiments:
[1] = Cytotoxic dose that inhibit multiplication of normal fibroblast cells (C3H cells); assay type: cell-based; settings: mouse, read-out: CD50 (the source's name)
Outline: (§1)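 Growth assay on C3H mouse fibroblasts. 10⁴ cells are seeded per well, and different doses of product are added 24 h later. Cellular growth and morphology are examined on day +5.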

[2] = Cytotoxic dose that inhibit multiplication of normal fibroblasts; settings: mouse, read-out: CD50 (the source's name); outline: as §1
[3] = Cytotoxicity at 5 ug/mL against normal mouse fibroblasts (C3H cells) cells; assay type: cell-based
Outline: (§2)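 Colony-forming (plating efficiency) assay. 200 C3H or S+L- 3T3 FL cells per well, grown in McCoy's 5a with 10% heat-inactivated FCS. Various product concentrations are added 24 h after seeding. Colonies are stained with May Grunwald Giemsa and counted on day +9. Percent colony formation is taken relative to untreated control cells, set as 100% plating efficiency.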

[4] = Cytotoxicity at 20 ug/mL against MSV transformed (S+L-cells) cells; assay type: cell-based; settings: mouse; outline: as §2
[5] = Percent inhibition at 20 ug/mL for focus formation on day +5, using MSV assay on C3H cells without the addition of helper virus; assay type: functional; settings: Mus musculus
Outline: (§3)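 MSV focus assay on C3H cells. 8 × 10⁴ cells are seeded per 60-mm dish and pretreated 24 h later with 20 µg/mL DEAE-dextran. Cells are infected with diluted MSV alone or MSV plus MuLV helper, with adsorption for 30 min at 37 °C. Filtered aqueous compound, diluted in medium, is added right after infection. Foci are counted on days 5 and 10. MSV titer was 7×10⁶.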

[6] = Cytotoxicity at 5 ug/mL against MSV transformed (S+L-cells) cells; assay type: cell-based; settings: mouse; outline: as §2
[7] = Percent inhibition at 3 ug/mL for focus formation on day +5, using MSV assay on C3H cells without the addition of helper virus; assay type: functional; settings: Mus musculus; outline: as §3
[8] = Percent inhibition at 3 ug/mL for focus formation using MLV assay on S+L- cells; assay type: functional; settings: Mus musculus
Murine leukemia virus = assay: Inhibitory dose against MSV titer in the absence of Murine leukemia virus on day +10; assay type: functional, Mus musculus; settings: read-out: ID50 (the source's name); outline: as §3
[9] = Percent inhibition at 20 ug/mL for focus formation on day +5, using MSV assay on C3H cells with optimal amount of helper virus; assay type: functional; settings: Mus musculus; outline: as §3
[10] = Percent inhibition at 5 ug/mL for focus formation on day +5, using MSV assay on C3H cells without the addition of helper virus; assay type: functional; settings: Mus musculus; outline: as §3
[11] = Percent inhibition at 20 ug/mL for focus formation on day +10, using MSV assay on C3H cells without the addition of helper virus; assay type: functional; settings: Mus musculus; outline: as §3
[12] = Percent inhibition at 3 ug/mL for focus formation on day +5, using MSV assay on C3H cells with optimal amount of helper virus; assay type: functional; settings: Mus musculus; outline: as §3
[13] = Percent inhibition at 3 ug/mL for focus formation on day +10, using MSV assay on C3H cells without the addition of helper virus; assay type: functional; settings: Mus musculus; outline: as §3
[14] = Percent inhibition at 5 ug/mL for focus formation on day +5, using MSV assay on C3H cells with optimal amount of helper virus; assay type: functional; settings: Mus musculus; outline: as §3
[15] = Percent inhibition at 10 ug/mL for focus formation on day +10, using MSV assay on C3H cells without the addition of helper virus; assay type: functional; settings: Mus musculus; outline: as §3
[16] = Percent inhibition at 10 ug/mL for focus formation using MLV assay on S+L- cells; assay type: functional; settings: Mus musculus
[17] = Percent inhibition at 10 ug/mL for focus formation on day +5, using MSV assay on C3H cells with optimal amount of helper virus; assay type: functional; settings: Mus musculus; outline: as §3
[18] = Percent inhibition at 10 ug/mL for focus formation on day +5, using MSV assay on C3H cells without the addition of helper virus; assay type: functional; settings: Mus musculus; outline: as §3
[19] = Percent inhibition at 5 ug/mL for focus formation on day +10, using MSV assay on C3H cells without the addition of helper virus; assay type: functional; settings: Mus musculus; outline: as §3
[20] = Toxic effect on S+L-cell colony formation; assay type: toxicity; settings: mouse, S+L- cells; read-out: TD50 (the source's name)
Outline: (§4)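 S+L- (MSV-transformed 3T3 FL) cells grown in McCoy's 5a with 10% heat-inactivated fetal calf serum and antibiotics. Plating efficiency assay: 200 cells seeded per 35-mm well; product added at various concentrations 24 h after seeding. Colonies stained with May Grunwald Giemsa and counted on day +9. Colony formation expressed relative to untreated controls taken as 100% plating efficiency.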

[21] = Cytotoxicity at 10 ug/mL against normal mouse fibroblasts (C3H cells) cells; assay type: cell-based; outline: as §2
[22] = Cytotoxicity at 10 ug/mL against MSV transformed (S+L-cells) cells; assay type: cell-based; settings: mouse; outline: as §2
[23] = Percent inhibition at 5 ug/mL for focus formation using MLV assay on S+L- cells; assay type: functional; settings: Mus musculus
[24] = Cytotoxicity at 20 ug/mL against normal mouse fibroblasts (C3H cells) cells; assay type: cell-based; outline: as §2
[25] = Percent inhibition at 100 ug/mL for focus formation on day +10, using MSV assay on C3H cells without the addition of helper virus; assay type: functional; settings: Mus musculus; outline: as §3
[26] = Cytotoxicity at 250 ug/mL against MSV transformed (S+L-cells) cells; assay type: cell-based; settings: mouse; outline: as §2
[27] = Percent inhibition at 30 ug/mL for focus formation on day +5, using MSV assay on C3H cells with optimal amount of helper virus; assay type: functional; settings: Mus musculus; outline: as §3
[28] = Toxic effect on C3H cell colony formation; assay type: toxicity, cell-based; settings: mouse, C3H cells; read-out: TD50 (the source's name); outline: as §2
[29] = Inhibitory action of Murine leukemia virus titer on S+L-cell in presence of the compound; assay type: functional; settings: Mus musculus; read-out: ID50 (the source's name)
[30] = Toxic effect on S+L- cell colony formation; assay type: toxicity; settings: mouse, S+L- cells; read-out: TD50 (the source's name); outline: as §4
[31] = Cytotoxicity at 50 ug/mL against normal mouse fibroblasts (C3H cells) cells; assay type: cell-based; outline: as §2
[32] = Percent inhibition at 50 ug/mL for focus formation on day +10, using MSV assay on C3H cells without the addition of helper virus; assay type: functional; settings: Mus musculus; outline: as §3
[33] = Percent inhibition at 100 ug/mL for focus formation using MLV assay on S+L- cells; assay type: functional; settings: Mus musculus
[34] = Cytotoxicity at 100 ug/mL against normal mouse fibroblasts (C3H cells) cells; assay type: cell-based; outline: as §2
[35] = Percent inhibition at 30 ug/mL for focus formation on day +5, using MSV assay on C3H cells without the addition of helper virus; assay type: functional; settings: Mus musculus; outline: as §3
[36] = Percent inhibition at 50 ug/mL for focus formation on day +5, using MSV assay on C3H cells with optimal amount of helper virus; assay type: functional; settings: Mus musculus; outline: as §3
[37] = Percent inhibition at 100 ug/mL for focus formation on day +5, using MSV assay on C3H cells with optimal amount of helper virus; assay type: functional; settings: Mus musculus; outline: as §3
[38] = Percent inhibition at 50 ug/mL for focus formation on day +5, using MSV assay on C3H cells without the addition of helper virus; assay type: functional; settings: Mus musculus; outline: as §3
[39] = Percent inhibition at 50 ug/mL for focus formation using MLV assay on S+L- cells; assay type: functional; settings: Mus musculus
[40] = Percent inhibition at 100 ug/mL for focus formation on day +5, using MSV assay on C3H cells without the addition of helper virus; assay type: functional; settings: Mus musculus; outline: as §3
[41] = Cytotoxicity at 100 ug/mL against MSV transformed (S+L-cells) cells; assay type: cell-based; settings: mouse; outline: as §2
[42] = Percent inhibition at 30 ug/mL for focus formation on day +10, using MSV assay on C3H cells without the addition of helper virus; assay type: functional; settings: Mus musculus; outline: as §3
[43] = Percent inhibition at 30 ug/mL for focus formation using MLV assay on S+L- cells; assay type: functional; settings: Mus musculus
[44] = Cytotoxicity at 250 ug/mL against normal mouse fibroblasts (C3H cells) cells; assay type: cell-based; outline: as §2
[45] = Cytotoxicity at 50 ug/mL against MSV transformed (S+L-cells) cells; assay type: cell-based; settings: mouse; outline: as §2
[46] = Percent inhibition at 2.5 ug/mL for focus formation on day +5, using MSV assay on C3H cells with optimal amount of helper virus; assay type: functional; settings: Mus musculus; outline: as §3
[47] = Percent inhibition at 200 ug/mL for focus formation on day +5, using MSV assay on C3H cells with optimal amount of helper virus; assay type: functional; settings: Mus musculus; outline: as §3
[48] = Percent inhibition at 200 ug/mL for focus formation using MLV assay on S+L- cells; assay type: functional; settings: Mus musculus
[49] = Percent inhibition at 200 ug/mL for focus formation on day +10, using MSV assay on C3H cells without the addition of helper virus; assay type: functional; settings: Mus musculus; outline: as §3
[50] = Percent inhibition at 200 ug/mL for focus formation on day +5, using MSV assay on C3H cells without the addition of helper virus; assay type: functional; settings: Mus musculus; outline: as §3

`C[C@@H]1O[C@@H](c2nc3c([N+](=O)[O-])cccn3n2)[C@H](O)[C@H](O)[C@@H]1O` gave a CC50 [1] of 400 µg/mL (≈ 1290 µM).
`C[C@@H]1O[C@@H](c2nc3c([N+](=O)[O-])cccn3n2)[C@H](O)[C@H](O)[C@H]1O` showed a CC50 [1] of 500 µg/mL (≈ 1610 µM).
`CC1OC(c2nc3c([N+](=O)[O-])cccn3n2)=CC(O)C1O` (stereo unspecified) gave a CC50 [2] of 62.5 µg/mL (≈ 214 µM), a Colony formation [3] of 71.5% and a Colony formation [4] of 0%. For the same compound, the inhibition at 20 µg/mL [5] was 91%, the Colony formation [6] was 49% and the inhibition at 3 µg/mL [7] was 15%. The inhibition at 3 µg/mL [8] was 30%, the IC50 (Murine leukemia virus) was 9 µg/mL (≈ 30.8 µM) and the inhibition at 20 µg/mL [9] was 76%. For the same compound, the inhibition at 5 µg/mL [10] was 44%, the inhibition at 20 µg/mL [11] was 70% and the inhibition at 3 µg/mL [12] was 39%. It also gave an inhibition at 3 µg/mL [13] of 0%, an inhibition at 5 µg/mL [14] of 26% and an inhibition at 10 µg/mL [15] of 58%. It also gave an inhibition at 10 µg/mL [16] of 82.5%, an inhibition at 10 µg/mL [17] of 50% and an inhibition at 10 µg/mL [18] of 64%. For the same compound, the inhibition at 5 µg/mL [19] was 30%, the CC50 [20] was 5 µg/mL (≈ 17.1 µM) and the Colony formation [21] was 27%. For the same compound, the Colony formation [22] was 18%, the inhibition at 5 µg/mL [23] was 50% and the Colony formation [24] was 2%.
With `CC1OC(c2nc3c([N+](=O)[O-])cccn3n2)C(O)C(O)C1=O` (stereo unspecified) the inhibition at 100 µg/mL [25] was 42%, the Colony formation [26] was 0% and the inhibition at 30 µg/mL [27] was 31%. The CC50 [28] was 150 µg/mL (≈ 487 µM), the IC50 [29] was 43 µg/mL and the CC50 [30] was 73 µg/mL (≈ 237 µM). The Colony formation [31] was 109%, the inhibition at 50 µg/mL [32] was 14% and the inhibition at 100 µg/mL [33] was 80%. It also gave an IC50 (Murine leukemia virus) of 145 µg/mL (≈ 470 µM), a Colony formation [34] of 76% and an inhibition at 30 µg/mL [35] of 35%. For the same compound, the inhibition at 50 µg/mL [36] was 46%, the inhibition at 100 µg/mL [37] was 78% and the inhibition at 50 µg/mL [38] was 54%. The inhibition at 50 µg/mL [39] was 55%, the inhibition at 100 µg/mL [40] was 67% and the Colony formation [41] was 25%. The inhibition at 30 µg/mL [42] was 0%, the inhibition at 30 µg/mL [43] was 35% and the Colony formation [44] was 21%. It also gave a Colony formation [45] of 81%.
With `O=[N+]([O-])c1cccn2nc([C@@H]3O[C@H](CO)[C@@H](O)[C@H]3O)nc12` the inhibition at 2.5 µg/mL [46] was 47%, the Colony formation [6] was 79.6% and the inhibition at 5 µg/mL [14] was 62%. For the same compound, the Colony formation [22] was 46%.
In the case of `CC1OC(c2nc3c(N)cccn3n2)C(O)C(O)C1O` (stereo unspecified), the Colony formation [26] is reported as 94%, the inhibition at 200 µg/mL [47] is reported as 11% and the IC50 [29] is reported as 200 µg/mL. The inhibition at 200 µg/mL [48] was 50%, the Colony formation [34] was 115% and the inhibition at 200 µg/mL [49] was 0%. The Colony formation [41] was 83%, the Colony formation [44] was 108% and the inhibition at 200 µg/mL [50] was 0%.
